# Screening data deposited in PubChem by Broad Institute.
# This is a sample that favours compounds with a hit; in the whole collection about 3% have one here.
# Cneo AK release: Cryptococcus neoformans cell lysis inducers, primary screen, AK release luminescence, single concentration; C. neoformans lysis, adenylate kinase release luminescence, 4 h; normalised: neutral wells 0, clomiphene wells 100; lysis activity, % at 15 µM; 0.2% of 360,000 active; AID 651654, 2012;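 active = mean lysis activity across replicates of at least 80%, whatever share of replicates individually reach that level; inactive = mean lysis activity below 80%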
#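 Test system: log-phase Cryptococcus neoformans yeast cells; Quantity: yeast cell density of 5 × 10^6 cells/mL; Buffer or medium: YPD; Doses: single compound concentration per well; Timing: 4 h at 37 °C static, read 1 h later; Measured by: AK luminescence; Read-out basis: lysis from increased AK signal; Control set: Clomiphene as positive control.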
# C2C12 statin: suppressors of statin myotoxicity in C2C12 myotubes, primary screen, cell-based, single point, plate reader | C2C12 myotubes + simvastatin, ATP luminescence, 48 h; scaled: DMSO 0, geranylgeraniol control 100 | rescue of ATP level, % at 7.49 µM | 0.78% of 330,000 active | AID 602340, 2012;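 active = mean ATP rescue above about 67%, or every replicate alone reaching that limit, limit read from the data, passing the limit was not always enough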;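 note: myotubes were challenged with 10 µM simvastatin during compound exposure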
# S100A4 MyoIIA: inhibitors of S100A4-myosin IIA peptide binding, primary screen, biochemical, fluorescence polarization, TAMRA-MyoIIA peptide; 0.14% of 360,000 active; Protein S100-A4 (Homo sapiens), P26447; inhibition, % at 10.7 µM;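 active = mean inhibition of at least 70% across replicates, with every replicate also reaching that level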
# Target sequence (P26447 whole entry, looked up): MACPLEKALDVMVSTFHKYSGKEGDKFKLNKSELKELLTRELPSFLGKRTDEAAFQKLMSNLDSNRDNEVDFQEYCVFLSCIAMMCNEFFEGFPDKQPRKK
#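 Compound dosing: one dose per compound; test system: human S100A4 monomer with TAMRA-labelled myosin IIA peptide; probe or stimulus: TAMRA-labelled myosin IIA heavy-chain peptide probe, 5 nM; medium: HEPES buffer with Ca2+, pH 7.2; schedule: 5 min incubation before reading; benchmarks: neutral control DMSO, positive control TFP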
# SIRT5 inh: SIRT5 desuccinylase inhibitors, primary screen, biochemical, fluorescence imaging, single point, set 5; 1.1% of 330,000 active; NAD-dependent protein deacylase sirtuin-5, mitochondrial (Homo sapiens), Q9NXA8; Purified SirT5, succinyl-peptide AMC, trypsin-coupled fluorescence; inhibition, % at 15 µM; AID 652115, 2013; in the data active = inhibition above about 15%
# Target sequence (Q9NXA8 whole entry, looked up): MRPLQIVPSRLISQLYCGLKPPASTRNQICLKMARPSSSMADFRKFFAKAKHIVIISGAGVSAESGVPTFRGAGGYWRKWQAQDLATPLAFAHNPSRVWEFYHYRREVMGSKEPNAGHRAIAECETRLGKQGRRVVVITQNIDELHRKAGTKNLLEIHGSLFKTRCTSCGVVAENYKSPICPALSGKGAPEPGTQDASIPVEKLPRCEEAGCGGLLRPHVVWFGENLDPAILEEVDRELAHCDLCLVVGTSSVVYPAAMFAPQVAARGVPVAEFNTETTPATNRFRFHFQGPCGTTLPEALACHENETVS
# PGC1a acetyl inh: inhibitors of PGC1a acetylation signal, primary screen, cell-based, U2OS, AlphaScreen, inhibitor mode. AlphaScreen anti-acetyl-lysine; with virally co-expressed GCN5 acetyltransferase. inhibition, % at 15.6 µM. 0.17% of 350,000 active. AID 651687, 2012;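 active = every replicate shows inhibition of at least 40%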;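 note: 0% = neutral control wells and 100% = positive control wells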
# rRNA inh HTS: reduced GFP signal of wild-type E. coli, primary screen, bacterial rRNA inhibitor project, GFP/RFP fluorescence, OD600, single point; E. coli WT GFP vs humanized-ribosome RFP mutants, 24 h; stronger effect = lower value; DMSO median 0, no signal -100; GFP signal change (wild-type ribosome), % (concentration not given with the values); 1.6% of 350,000 active;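 active = significant combined selectivity score with lowered wild-type GFP, culture density cut under 30%, mutant RFP and density less affected; inactive = any of these conditions unmet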
# The depositor's hits bear a star; / = no result given; ! = a repeat was not active.
SMILES,Cneo AK release,C2C12 statin,S100A4 MyoIIA,SIRT5 inh,PGC1a acetyl inh,rRNA inh HTS
C[C@@H]1CN([C@@H](C)CO)C(=O)c2cc(NC(=O)CCCCCC(=O)Nc3ccccc3N)ccc2O[C@@H](C)CCCCO[C@@H]1CN(C)C(=O)Nc1ccc(C(F)(F)F)cc1,55,/,10,1,6,-1
C[C@H](CO)N1C[C@H](C)[C@H](CN(C)S(=O)(=O)c2cccc(F)c2)Oc2ncc(C#CC3CC3)cc2C1=O,-14,18,12,3,-17,-3
CC1=CC(C)(C)NC(=S)N1c1cccc2cc(S(=O)(=O)O)ccc12,/,/,-1,20*,/,18
COc1ccc(NS(=O)(=O)c2ccc(-c3ccccn3)s2)cc1,18,/,-7,0,-15,/
Cc1ccc2c(c1)[C@H]1[C@H](CO2)[C@H](c2ccccc2)[C@]2(C)C(=O)Nc3ccc(Cl)cc3C(=O)N12,3,2,-22,16*,/,10
O=C(NCc1nnnn1-c1ccc(F)cc1)c1ccc([N+](=O)[O-])o1,/,70*,-4,0,/,-14
CC(=O)N1[C@@H]2Cn3c(ccc(C4=CCCC4)c3=O)[C@H]1[C@@H](C(=O)NC1CCCCC1)[C@@H]2CO,3,-10,-11,-20,/,-3
COc1ccc(S(=O)(=O)N(C)C[C@@H]2OCCCC[C@H](C)Oc3ccc(NS(=O)(=O)c4ccc(F)cc4)cc3C(=O)N([C@@H](C)CO)C[C@@H]2C)cc1,44,17,-8,20*,-18,3
COc1ccc2c3c(n(C)c2c1)[C@@H](CO)N(C(C)=O)CC31CCN(C(=O)Nc2ccccc2F)CC1,/,/,16,-1,1,-4
N#Cc1ccc(-c2ccc(C3[C@@H]4CN(C(=O)Nc5ccc(C(F)(F)F)cc5)C[C@H]3N4)cc2)cc1 (some centres undefined),/,/,13,3,-5,-60
Fc1ccc(CSc2nc3ccccc3[nH]2)cc1,-10,5,/,/,-22,/
O=C([C@@H]1[C@@H](CO)[C@@H]2Cn3c(cccc3=O)[C@H]1N2Cc1cccc(Cl)c1)N1CCOCC1,98*,13,-5,3,/,-2
O=S(=O)(c1ccccc1)N1CCCCN2[C@@H](CO)[C@H](c3ccc(-c4ccccc4)cc3)[C@@H]2C1,0,10,0,-1,-5,1
O=C(NNC(=O)c1cc(-c2ccccc2)nc2ccccc12)c1csc(N2CCOCC2)n1,/,11,-2,-1,/,-37*
N#Cc1ccc(-c2ccc([C@H]3[C@@H](CO)N4C(=O)CN(C(=O)C5CCC5)C[C@@H]34)cc2)cc1,/,/,1,0,-5,-2
Cc1noc(C)c1S(=O)(=O)Nc1ccc2c(c1)CC(=O)N([C@H](C)CO)C[C@@H](C)[C@H](CN(C)Cc1ccc(-c3ccccc3)cc1)O2,/,111*,-7,12,10,-2
Cc1ccc(S(=O)(=O)N(C)C[C@@H]2Oc3ccc(NS(=O)(=O)c4ccccc4)cc3C(=O)N([C@@H](C)CO)C[C@H]2C)cc1,-1,/,-7,-1,4,-8
Cc1ccc(C)c(NC(=O)Cn2nc([N+](=O)[O-])c(Br)c2C)c1,-14,1,-4,33*,9,2
CCS(=O)(=O)N1CC2(CN[C@@H](CO)c3c2c2ccc(OC)cc2n3C)C1,/,/,/,/,1,2
COc1cccc(C(=O)Nn2cnnc2)c1OC,1,3,-2,1,75*,5
C[C@@H]1CN([C@@H](C)CO)C(=O)Cc2cc(NC(=O)Nc3ccc4c(c3)OCO4)ccc2O[C@@H]1CN(C)Cc1ccc(C(=O)Nc2ccccc2N)cc1,/,/,-4,/,-4,-8
Fc1ccc(-c2csc(Nc3ccccn3)n2)cc1,0,154*,0,-1,/,1
COc1cccc(Nc2nc(NCCO)nc(N3CCCC3)n2)c1,2,-6,-2,/,/,-25*
CCOC(=O)Cn1c(=N)n(CCOc2ccc(Br)cc2)c2ccccc21,3,6,-5,4,-1,-48*
C[C@H](NC(=O)C[C@@H]1CC[C@@H](NC(=O)C2CCC2)[C@@H](CO)O1)c1ccccc1,0,-7,7,2,-7,1
SMILES,Cneo AK release,C2C12 statin,S100A4 MyoIIA,SIRT5 inh,PGC1a acetyl inh,rRNA inh HTS
CCOc1ccc(C(=O)OCC(=O)Nc2ccc3c(c2)OCCO3)cc1OC,2,4,-1,-2,/,1
Cc1noc(C)c1S(=O)(=O)Nc1ccc2c(c1)C(=O)N([C@@H](C)CO)C[C@@H](C)[C@@H](CN(C)C(=O)Cc1ccccc1)OCCCC[C@@H](C)O2,-1,26,6,1,26,-2
CN1c2ccc(-c3ccc(F)cc3)cc2[C@@H]2[C@@H](CCN2C(=O)C2CCOCC2)[C@@H]1CO,81*,10,2,0,2,-6
CCOC(=O)N1CCN(C(=O)CN(Cc2ccccc2)S(=O)(=O)c2ccc(OC)c(Cl)c2)CC1,2,123*,/,/,-13,/
C[C@@H]1CN([C@@H](C)CO)S(=O)(=O)c2ccc(-c3cccc(C#N)c3)cc2O[C@H]1CN(C)Cc1cccc(F)c1,58,-183,-8,1,-11,-1
CSc1ccc(/C=C/c2ccc3cccc(O)c3n2)cc1,/,/,43,-4,/,-30*
O=C(NC1CCCCCCC1O)c1ccccc1 (centres undefined),/,1,-16,16*,57*,11
CCOC(=O)Cc1csc(NC(=O)CCSc2ccccc2)n1,-1,3,-7,1,-6,-21*
CNC[C@@H]1Oc2c(N)cccc2C(=O)N([C@H](C)CO)C[C@H]1C,-6,39,4,2,1,3
Cc1ccc(S(=O)(=O)N(C)C[C@H]2Oc3c(NC(=O)Nc4ccc(F)cc4)cccc3C(=O)N([C@@H](C)CO)C[C@H]2C)cc1,0,62,6,4,3,-2
COc1cccc(S(=O)(=O)Nc2ccc3c(c2)OC[C@@H](C)NC[C@H](C)[C@H](OC)CN(C)C3=O)c1,2,-7,1,-1,-4,1
CC(C)Cc1csc(NC(=O)c2ccc(Br)cc2)c1C(=O)O,1,-5,-2,-4,-2,-26*
CC1Sc2ccc(C(=O)Nc3ncccc3O)cc2NC1=O (centres undefined),-10,0,-3,0,/,4
CC(/C=C/c1ccccc1)=N\Nc1nc(C)cc(C)n1,7,-8,/,/,0,/
NC(=O)CSc1nc(-c2ccccc2)nc2c1CCCC2,/,/,4,-2,/,11
CC(C)(C)CC(C)(C)Nc1c(-c2ccc(O)cc2)nc2cnccn12,-2,45,-8,-5,0,-25*
CN(C(=O)C1CCCN(c2ncnc3c2nc2n3CCCCC2)C1)c1cccc(Cl)c1 (centres undefined),0,15,1,0,-6,-36*
C/C(=N\N1CCN(Cc2ccc(Cl)cc2)CC1)c1ccc(F)cc1,6,/,-5,-5,7,-18*
Cc1ccc(C(=O)Nc2ccc(N3CCCC3)cc2)c(C)c1,/,/,-7,-2,-10,-36*
